Experimental data published in ChEMBL document CHEMBL1143612, “Combinatorial optimization of isatin-beta-thiosemicarbazones as anti-poxvirus agents” (J Med Chem, 2005).

Legend:
[1] = test system: HFF; test: Half-maximal cytotoxic concentration in human foreskin fibroblast (HFF) cells; assay type: functional
Summary of the method: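 Primary HFF cells seeded at 2.5 × 10^4/well in 96-well plates 24 h ahead. Exposed 7 d at 37 °C to drug in MEM/2% FBS, 1:5 serial dilutions, final 100 to 0.032 µg/mL.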

[2] = test system: HFF; test: Effective concentration required to inhibit cowpox virus plaque formation in human foreskin fibroblast (HFF) cells; assay type: functional, cell-based
[3] = test system: HFF; test: Effective concentration required to inhibit vaccinia virus plaque formation in human foreskin fibroblast (HFF) cells; assay type: functional, cell-based
[4] = test system: HFF; test: Ratio of Effective concentration to inhibit cowpox virus plaque formation to that of half maximal cytotoxic concentration in human foreskin fibroblast (HFF) cells; assay type: functional
[5] = test system: HFF; test: Ratio of Effective concentration to inhibit vaccinia virus plaque formation to that of half maximal cytotoxic concentration in human foreskin fibroblast (HFF) cells; assay type: functional

Structure (SMILES): CN1C(=O)/C(=N\NC(N)=S)c2ccccc21 [METHISAZONE]
- CC50 [1]: > 427 µM
- EC50 [2]: 14 µM
- EC50 [3]: 3.3 µM
- SI [4]: >31
- SI [5]: >129

Structure (SMILES): NC(=S)/N=N/c1c(O)[nH]c2ccccc12
- CC50 [1]: > 454 µM
- EC50 [2]: 60 µM
- EC50 [3]: 14 µM
- SI [4]: >7.6
- SI [5]: >32

Structure (SMILES): Nc1ccn(C[C@@H](CO)OCP(=O)(O)O)c(=O)n1.O.O [CIDOFOVIR]
- CC50 [1]: > 317 µM
- EC50 [2]: 38 µM
- EC50 [3]: 27 µM
- SI [4]: >8.3
- SI [5]: >12
